NadD inh – inhibitors of S. aureus NadD, primary screen, biochemical, colorimetric, uHTS; purified NadD enzyme, colorimetric absorbance read-out; inhibition, % at 20 µM; 360,000 tested, 0.78% active; AID 602399, 2012; in the data active = inhibition above about 26%
Xi reactivation – activators of inactive X chromosome reactivation, primary screen, imaging, XiGFP fibroblasts, GFP high-content imaging, set 2. XiGFP mouse fibroblasts, % GFP-positive cells imaging, 3 d; cells co-treated with 5-aza-dC sensitizer; scaled so ellipticine positive control = 100%. activation, % at 7.58 µM. 360,000 tested, 0.055% active. AID 743238, 2013;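 active = mean normalized replicate activation at least 10% and every replicate at or above 10%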;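 note: 0% = median of on-plate neutral control wells and 100% = ellipticine 6 µM median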
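Assay system: SV40-immortalized XiGFP fibroblast cells, line 68-5-11; buffer or medium: DMEM plus 5-aza-dC sensitizer; compound: one concentration, pinned; timing: compounds 3 days, fix/stain 15 min at room temperature; benchmarks: positive control ellipticine, 6 µM final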
ABHD5 PLIN5 PPI – ABHD5-PLIN5 interaction inhibitors, primary screen, cell lysate, split luciferase complementation, luminescence. Perilipin-5 (Homo sapiens) + 1-acylglycerol-3-phosphate O-acyltransferase ABHD5 (Homo …. Split G. princeps luciferase complementation, 4 h. inhibition, % at 4 µM. 360,000 tested, 0.78% active. AID 602281, 2012;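 active = inhibition above the mean inhibition across every tested compound plus 3 SD, cut at about 22% in these data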;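 note: 0% = DMSO only wells and the 100% control is not disclosed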
Target sequence (Q00G26 whole entry, looked up): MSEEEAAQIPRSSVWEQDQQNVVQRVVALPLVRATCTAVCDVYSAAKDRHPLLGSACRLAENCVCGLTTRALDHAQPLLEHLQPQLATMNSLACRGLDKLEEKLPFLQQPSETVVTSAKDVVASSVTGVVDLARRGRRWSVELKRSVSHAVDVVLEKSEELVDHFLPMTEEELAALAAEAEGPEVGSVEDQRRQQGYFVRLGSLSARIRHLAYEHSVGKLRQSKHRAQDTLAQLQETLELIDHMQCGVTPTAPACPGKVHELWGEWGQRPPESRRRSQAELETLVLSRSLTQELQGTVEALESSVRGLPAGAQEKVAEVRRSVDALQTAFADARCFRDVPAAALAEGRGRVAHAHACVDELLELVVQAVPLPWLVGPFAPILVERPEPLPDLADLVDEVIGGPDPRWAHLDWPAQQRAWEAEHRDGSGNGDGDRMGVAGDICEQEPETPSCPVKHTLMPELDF
Target sequence (Q8WTS1 whole entry, looked up): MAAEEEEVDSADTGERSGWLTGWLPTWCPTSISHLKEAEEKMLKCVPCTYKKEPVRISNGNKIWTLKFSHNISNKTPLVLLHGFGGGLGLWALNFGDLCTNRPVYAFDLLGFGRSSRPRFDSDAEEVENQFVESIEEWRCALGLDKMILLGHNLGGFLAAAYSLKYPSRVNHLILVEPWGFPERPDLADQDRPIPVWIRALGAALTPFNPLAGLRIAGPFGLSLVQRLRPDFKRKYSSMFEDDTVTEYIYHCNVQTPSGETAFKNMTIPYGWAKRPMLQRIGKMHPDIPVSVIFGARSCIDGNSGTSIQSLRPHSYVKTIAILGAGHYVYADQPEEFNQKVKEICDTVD
Rin1 Abl inh – inhibitors of Rin1-Abl protein binding, primary screen, biochemical, TR-FRET. inhibition, % at 7.35 µM. 360,000 tested, 0.4% active. AID 588664, 2011; in the data active = inhibition above about 5%, passing the limit was not always enough
Rpn11 inh – Rpn11 (PSMD14) deubiquitinase inhibitors, primary screen, biochemical, fluorescence polarization, uHTS | 26S proteasome non-ATPase regulatory subunit 14 (Homo sapiens), O00487 | 360,000 tested, 0.59% active | human 26S proteasome, Ub4-pepOG fluorescence polarization; 20S core pre-blocked with epoxomicin | inhibition, % at 20 µM | AID 588493, 2011;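 active = inhibition at 20 µM, scaled to each plate's controls, above about 33%, limit read from the data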
NadD conf – inhibitors of S. aureus NadD, confirmation, biochemical, colorimetric, single concentration. shares compounds with NadD inh. purified S. aureus NadD, colorimetric enzyme assay. inhibition, % at 20 µM. 2,000 tested, 13% active. AID 624309, 2012; in the data active = inhibition mostly above about 42%, no sharp cut-off; inactive = mostly below about 42%
* = called active by the depositor. This is a sample that favours compounds with a hit; in the whole collection about 1.9% have one here.

How did O=C(/C=C/c1ccc2ccccc2c1)c1ccoc1 do in these assays?
NadD inh: 30.3*; ABHD5 PLIN5 PPI: 24.5*; Rin1 Abl inh: -0.2; Rpn11 inh: 19.9; NadD conf: -3.5

Results for CC1CCCN(S(=O)(=O)c2ccc(C(=O)Nc3nnc(C4=COCCO4)o3)cc2)C1 (stereo unspecified) ?
NadD inh: 13.1; Xi reactivation: 0.2; ABHD5 PLIN5 PPI: -5.6; Rin1 Abl inh: -4.6; Rpn11 inh: -2.0

How did COc1ccc(C(=O)NNC(=S)NC(=O)c2cc(-c3ccccc3)nc3ccccc23)cc1 do in these assays?
NadD inh: 49.1*; ABHD5 PLIN5 PPI: -0.4; Rin1 Abl inh: 0.9; Rpn11 inh: 22.4; NadD conf: 67.7*

What do the screens show for `NC(=O)[C@H](Cc1cc2ccccc2s1)NC(=O)[C@@H]1CC2(CC(c3cccc(NC(=O)[C@@H]4CCC(=O)N4)c3)=NO2)CN1C(=O)/C=C/c1c(F)cccc1Cl` (stereo partly specified)?
NadD inh: 34.4*; ABHD5 PLIN5 PPI: 3.7; Rin1 Abl inh: -1.2; Rpn11 inh: 9.3; NadD conf: 21.0

What do the screens show for `O=C(NNC(=S)NC(=O)c1cccs1)c1ccc(NC(=O)c2ccccc2)cc1`?
NadD inh: 31.6*; Xi reactivation: 0.0; ABHD5 PLIN5 PPI: -5.9; Rin1 Abl inh: -0.9; Rpn11 inh: 8.7; NadD conf: 37.3

What do the screens show for `CCCn1c(=S)[nH]c2cc(C(=O)N3CCN(c4ccccc4)CC3)ccc2c1=O`?
NadD inh: 3.4; Xi reactivation: -0.1; ABHD5 PLIN5 PPI: -11.5; Rin1 Abl inh: 0.8; Rpn11 inh: 2.8

Results for C#CCN(C[C@H]1[C@H](OC(=O)NCc2ccccc2F)[C@H](OC(=O)NCc2ccccc2F)C[C@H]2C(=O)N(c3ccccc3)C(=O)[C@@H]12)S(=O)(=O)c1ccc(C)cc1 ?
NadD inh: 30.4*; Xi reactivation: 0.2; ABHD5 PLIN5 PPI: -0.9; Rin1 Abl inh: -2.0; Rpn11 inh: 4.8; NadD conf: 39.6

What do the screens show for `Nc1nonc1-n1nnc(C(=O)N/N=C/c2ccc(OCc3cccc(Cl)c3)cc2)c1CN1CCCCC1`?
NadD inh: 21.9; Xi reactivation: 0.1; ABHD5 PLIN5 PPI: 0.1; Rin1 Abl inh: -0.2; Rpn11 inh: 1.4

How did CN1[C@H](C(=O)NCC2CC2)[C@@H](CO)[C@@H]2Cn3c(ccc(-c4ccc(F)cc4)c3=O)[C@@H]21 do in these assays?
Xi reactivation: 0.7

Results for CCN1C(=O)CS/C1=N\S(=O)(=O)c1ccccc1 ?
NadD inh: -0.5; ABHD5 PLIN5 PPI: -1.5; Rin1 Abl inh: -2.9; Rpn11 inh: -1.2

How did O=S(=O)(c1ccc2c(c1)C(=NO)c1cc(S(=O)(=O)N3CCCCC3)ccc1-2)N1CCCCC1 do in these assays?
NadD inh: 33.9*; ABHD5 PLIN5 PPI: -1.6; Rin1 Abl inh: 4.8; Rpn11 inh: 4.2; NadD conf: 7.5

Results for Clc1cccc(Cc2c(-c3cccc(Br)c3)nc3ccc(Br)cn23)c1 ?
NadD inh: 30.2*; Xi reactivation: -0.1; ABHD5 PLIN5 PPI: -1.1; Rin1 Abl inh: -22.9; Rpn11 inh: 25.1; NadD conf: 43.7

Results for Clc1cccc(Cc2c(-c3ccccc3)nc3c4ccccc4ccn23)c1 ?
NadD inh: 4.8; Xi reactivation: 0.0; ABHD5 PLIN5 PPI: -3.6; Rin1 Abl inh: -2.0; Rpn11 inh: 17.8

What do the screens show for `Cc1cc2nc(-c3ccc(SCc4ccc(C(=O)O)cc4)nc3)[nH]c2cc1C`?
NadD inh: 20.3; Xi reactivation: 0.0; ABHD5 PLIN5 PPI: -5.9; Rin1 Abl inh: -3.2; Rpn11 inh: 2.7

What do the screens show for `Cc1ccc2[nH]c(=O)c(C(c3nnnn3CC3CCCO3)N3CCOCC3)cc2c1` (stereo unspecified)?
NadD inh: -2.0; ABHD5 PLIN5 PPI: 6.2; Rin1 Abl inh: -1.6; Rpn11 inh: 2.4

How did O=C(COC(=O)c1c2c(nc3ccccc13)/C(=C/c1ccco1)CC2)NC1CCCC1 do in these assays?
NadD inh: 52.3*; Xi reactivation: 0.2; ABHD5 PLIN5 PPI: 8.8; Rin1 Abl inh: 1.5; Rpn11 inh: 34.7; NadD conf: 64.0*

How did C#CCn1c(=NC(=O)c2cc(Cl)sc2Cl)sc2cc(S(N)(=O)=O)ccc21 do in these assays?
NadD inh: 17.4; Xi reactivation: 0.0; ABHD5 PLIN5 PPI: 13.5; Rin1 Abl inh: 2.3; Rpn11 inh: 20.0

What do the screens show for `Cc1cccc(-n2nc3c(c2NC(=O)c2ccc(Br)o2)CSC3)c1`?
NadD inh: 44.1*; ABHD5 PLIN5 PPI: 2.0; Rin1 Abl inh: -0.2; Rpn11 inh: 9.9; NadD conf: 64.5*

Results for Cc1ccc(-c2cccc(C3CC=CC4C3C(=O)N(Cc3ccccc3)C4c3ccc4ccccc4c3)c2)cc1 (stereo unspecified) ?
NadD inh: 33.6*; Xi reactivation: 0.0; ABHD5 PLIN5 PPI: -5.7; Rin1 Abl inh: -0.3; Rpn11 inh: 6.8; NadD conf: 4.2

Results for Cc1ccc(C(=O)Nc2ccc(N3CCCC3)cc2)c(C)c1 ?
NadD inh: 32.0*; Xi reactivation: 0.0; ABHD5 PLIN5 PPI: 2.8; Rin1 Abl inh: 0.8; Rpn11 inh: 20.2; NadD conf: 3.6

How did NC(=S)N/N=C/c1ccc(-c2cc(Cl)cc(Cl)c2)o1 do in these assays?
NadD inh: 38.3*; ABHD5 PLIN5 PPI: -10.3; Rin1 Abl inh: -5.6; Rpn11 inh: 37.5; NadD conf: 17.0

How did C=CCOc1ccc(/C=C\c2nc(O)c([N+](=O)[O-])c(=O)[nH]2)cc1OCC do in these assays?
NadD inh: -3.8; Xi reactivation: 0.0; ABHD5 PLIN5 PPI: 5.3; Rin1 Abl inh: 0.5; Rpn11 inh: -8.5

Results for O=C(C[C@@H]1CC[C@@H]2[C@H](COC[C@@H](O)CN2C(=O)Nc2ccc(Cl)cc2)O1)NC1Cc2ccccc2C1 ?
Xi reactivation: 0.0

Results for CC(C)C[C@H]1CNC(=S)N1CC1CCCN1C[C@H](Cc1ccc(O)cc1)N1C[C@H](Cc2ccccc2)N(CC2CCCCC2)C1=S (stereo partly specified) ?
NadD inh: 27.9; Xi reactivation: -0.1; ABHD5 PLIN5 PPI: 4.7; Rin1 Abl inh: 1.4; Rpn11 inh: 0.2

What do the screens show for `N=C1SC(c2ccccc2)C(=O)N1c1ncc(Cc2ccccc2Cl)s1` (stereo unspecified)?
NadD inh: 49.6*; Xi reactivation: 0.1; ABHD5 PLIN5 PPI: -8.6; Rin1 Abl inh: -2.4; Rpn11 inh: 12.9; NadD conf: 50.1*

What do the screens show for `COc1ccc(CC(N)c2csc(NC(=O)Nc3ccccc3C(C)(C)C)n2)cc1` (stereo unspecified)?
NadD inh: 10.4; Xi reactivation: 0.0; ABHD5 PLIN5 PPI: -10.6; Rin1 Abl inh: -2.6; Rpn11 inh: -1.4

Results for COc1ccc2c3c(n(C)c2c1)[C@@H](CO)N(CC1CC1)CC31CN(C(=O)c2ccc(F)cc2)C1 ?
Xi reactivation: 0.4

Source: PubChem BioAssay
